Data published in ChEMBL document CHEMBL1156735, “Might adrenergic alpha2C-agonists/alpha2A-antagonists become novel therapeutic tools for pain treatment with morphine?” (J Med Chem, 2009).

Experiments:
[1] = molecular target: T1, Alpha-2C adrenergic receptor (Homo sapiens) (UniProt P18825); assay: Intrinsic activity at human Alpha-2C adrenoceptor expressed in CHO cells assessed as extracellular acidification by cytosensor microphysiometry relative to noradrenaline; format: cell-based
T1 sequence (whole entry): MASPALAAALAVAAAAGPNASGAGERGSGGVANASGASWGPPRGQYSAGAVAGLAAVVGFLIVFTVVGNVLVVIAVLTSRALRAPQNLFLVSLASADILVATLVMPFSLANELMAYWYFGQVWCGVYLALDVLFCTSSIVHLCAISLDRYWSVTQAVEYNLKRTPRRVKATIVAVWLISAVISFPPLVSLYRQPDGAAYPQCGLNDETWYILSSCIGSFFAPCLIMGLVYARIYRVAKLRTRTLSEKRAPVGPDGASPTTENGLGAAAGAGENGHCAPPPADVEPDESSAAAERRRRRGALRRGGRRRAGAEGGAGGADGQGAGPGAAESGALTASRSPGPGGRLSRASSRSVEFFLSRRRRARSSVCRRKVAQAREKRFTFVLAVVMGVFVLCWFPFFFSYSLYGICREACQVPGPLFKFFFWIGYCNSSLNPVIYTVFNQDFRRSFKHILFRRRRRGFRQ
Outline: (§1)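 Cytosensor microphysiometry on the same CHO cell lines expressing individual human α2-AR subtypes. pEC50, pKb and intrinsic activity were derived, with ia expressed as a fraction of full agonist (-)-noradrenaline (taken as 1). ia <0.3 was scored not active. Values are mean ± SEM of three to six separate experiments.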

[2] = molecular target: T2, Alpha-2B adrenergic receptor (Homo sapiens) (UniProt P18089); assay: Intrinsic activity at human alpha2B adrenoceptor expressed in CHO cells assessed as extracellular acidification by cytosensor microphysiometry relative to noradrenaline; format: cell-based; outline: as §1
T2 sequence (whole entry): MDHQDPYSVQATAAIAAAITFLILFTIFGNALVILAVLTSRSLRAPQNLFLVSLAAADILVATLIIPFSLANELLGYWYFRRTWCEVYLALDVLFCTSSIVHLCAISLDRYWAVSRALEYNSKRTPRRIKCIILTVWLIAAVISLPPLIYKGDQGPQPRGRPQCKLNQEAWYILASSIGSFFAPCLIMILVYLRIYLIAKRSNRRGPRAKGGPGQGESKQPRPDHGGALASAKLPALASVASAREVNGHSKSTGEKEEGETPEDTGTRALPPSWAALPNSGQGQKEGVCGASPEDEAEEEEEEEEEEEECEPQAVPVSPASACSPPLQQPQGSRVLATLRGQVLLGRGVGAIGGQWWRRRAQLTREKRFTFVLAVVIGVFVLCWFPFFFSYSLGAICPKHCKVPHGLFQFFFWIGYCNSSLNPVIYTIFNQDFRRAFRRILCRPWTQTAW

[3] = molecular target: T3, Alpha-2A adrenergic receptor (Homo sapiens) (UniProt P08913); assay: Antagonist activity at human alpha2A adrenoceptor expressed in CHO cells assessed as extracellular acidification by cytosensor microphysiometry; format: functional, cell-based; outline: as §1
T3 sequence (whole entry): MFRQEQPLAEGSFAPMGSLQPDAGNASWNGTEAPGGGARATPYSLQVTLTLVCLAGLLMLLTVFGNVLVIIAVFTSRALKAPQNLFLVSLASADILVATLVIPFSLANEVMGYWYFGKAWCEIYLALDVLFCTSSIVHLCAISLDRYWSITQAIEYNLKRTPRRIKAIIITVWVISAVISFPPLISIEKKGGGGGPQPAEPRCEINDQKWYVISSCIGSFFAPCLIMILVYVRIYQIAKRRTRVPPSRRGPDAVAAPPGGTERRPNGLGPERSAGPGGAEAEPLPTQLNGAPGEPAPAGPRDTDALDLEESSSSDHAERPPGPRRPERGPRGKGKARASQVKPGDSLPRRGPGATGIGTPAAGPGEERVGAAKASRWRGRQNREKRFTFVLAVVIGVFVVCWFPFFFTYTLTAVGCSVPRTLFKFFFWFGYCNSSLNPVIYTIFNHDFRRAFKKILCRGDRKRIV

[4] = molecular target: T4, Alpha-2C adrenergic receptor (Homo sapiens, UniProt P18825); assay: Agonist activity at human Alpha-2C adrenoceptor expressed in CHO cells assessed as extracellular acidification by cytosensor microphysiometry; format: functional, cell-based; outline: as §1
T4 sequence (P18825 whole entry): T1 sequence (whole entry)

[5] = molecular target: T5, Alpha-2B adrenergic receptor (Homo sapiens, UniProt P18089); assay: Agonist activity at human alpha2B adrenoceptor expressed in CHO cells assessed as extracellular acidification by cytosensor microphysiometry; format: functional, cell-based; outline: as §1
T5 sequence (P18089 whole entry): T2 sequence (whole entry)

[6] = molecular target: T4, Alpha-2C adrenergic receptor; assay: Displacement of [3H]RX821002 from human Alpha-2C adrenoceptor expressed in CHO cell membrane after 30 mins by liquid scintillation counting; format: cell membranes
Outline: (§2)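 Competition binding against [3H]RX 821002 on membrane preparations from CHO cells, each line expressing one human α2-AR subtype (α2A, α2B or α2C); affinities reported as pKi.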

[7] = molecular target: T5, Alpha-2B adrenergic receptor; assay: Displacement of [3H]RX821002 from human alpha2B adrenoceptor expressed in CHO cell membrane after 30 mins by liquid scintillation counting; format: cell membranes; outline: as §2
[8] = molecular target: T6, Alpha-2A adrenergic receptor (Homo sapiens, UniProt P08913); assay: Displacement of [3H]RX821002 from human alpha2A adrenoceptor expressed in CHO cell membrane after 30 mins by liquid scintillation counting; format: cell membranes; outline: as §2
T6 sequence (P08913 whole entry): T3 sequence (whole entry)

NC[C@H](O)c1ccc(O)c(O)c1
Intrinsic activity [1]: 1
Intrinsic activity [2]: 1

c1ccc(C2CC2)c(OCC2=NCCN2)c1 [CIRAZOLINE]
Intrinsic activity [1]: 0.8
Intrinsic activity [2]: 1
pKb [3]: 6.4
EC50 [4]: 398 nM
EC50 [5]: 1000 nM
Ki [6]: 550 nM
Ki [7]: 525 nM
Ki [8]: 58.9 nM
